Assay results as given in ChEMBL document CHEMBL4364329, “Prodrug Activation by a Viral Protease: Evaluating Combretastatin Peptide Hybrids To Selectively Target Infected Cells” (ACS Med Chem Lett, 2019).
Non-standard residues stand in square brackets, D forms with d. Residues, ends and D or L forms follow the SMILES beside them. ξ: configuration not given here. *: point of attachment. X1 = COc1ccc(/C=C\c2cc(OC)c(OC)c(OC)c2)cc1N*; 2Abz = Nc1ccccc1C(=O)O; ξNle = CCCCC(N)C(=O)O; Bz = O=C(c1ccccc1)*

What was measured:
[1] = tested on: Zika virus; assay: Antiviral activity against Zika virus infected in human HuH7 cells assessed as reduction in viral titer at 5 uM measured after 24 hrs by Cell-Titer Glo luminescent assay relative to control; assay type: functional; conditions: Huh-7, 24 h
Method in brief: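 Readout began after 24 h. This was a single-point experiment. Virus-containing supernatant was aliquoted in duplicate, plaques were counted and averaged, and reduction was calculated against an untreated blank.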

[2] = Ratio of compound CC50 to CA4 CC50 for human HuH7 cells measured after 72 hrs by cell titer blue assay; assay type: ADME, cell-based, Huh-7
[3] = Cytotoxicity against human HuH7 cells assessed as reduction in cell viability measured after 24 hrs by cell titer blue assay; assay type: cell-based, Huh-7
[4] = tested on: dengue virus type 2; assay: Antiviral activity against wild type Dengue virus serotype 2 infected in human HuH7 cells assessed as reduction in viral titer at 25 uM measured after 24 hrs by Cell-Titer Glo luminescent assay relative to control; assay type: functional; conditions: Huh-7, 24 h
Method in brief: (§1)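 Cells treated 24 h before titer readout; virus-containing supernatant split into duplicates, plaques counted and averaged, reduction calculated versus untreated blank; single-point experiment.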

[5] = molecular target: T1, Genome polyprotein (dengue virus type 2, UniProt P29990); assay: Prodrug activation assessed as Dengue virus serotype 2 NS2B-NS3 protease expressed in Escherichia coli BL21 lambda (DE3) cells-mediated compound hydrolysis in TRIS buffer at pH 9 at 500 uM incubated for 2 hrs by HPLC-UV analysis; conditions: dengue virus type 2, pH 9, 2 h
Method in brief: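 DENV protease at 1 μM with substrate at 500 μM in pH 9 buffer, incubated 2 h at 37 °C; fraction hydrolysed determined, triplicate wells.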

[6] = Cytotoxicity against human HeLa cells assessed as reduction in cell viability measured after 72 hrs by cell titer blue assay; assay type: cell-based
[7] = tested on: HeLa; assay: Ratio of compound CC50 to CA4 CC50 for human HeLa cells measured after 72 hrs by cell titer blue assay; assay type: ADME, cell-based
[8] = Cytotoxicity against human HuH7 cells assessed as reduction in cell viability measured after 72 hrs by cell titer blue assay; assay type: cell-based, Huh-7
[9] = molecular target: Trypsin (Homo sapiens, UniProt P07477+P07478+P35030); assay: Prodrug activation assessed as trypsin (unknown origin)-mediated compound hydrolysis in TRIS buffer at pH 9 at 100 uM incubated for 2 hrs; assay type: protein assay; conditions: pH 9, 2 h
[10] = molecular target: T1, Genome polyprotein; assay: Inhibition of Dengue virus serotype 2 NS2B-NS3 protease expressed in Escherichia coli BL21 lambda (DE3) cells preincubated with enzyme for 15 mins followed by 2-Abz-Nle-Lys-Arg-Arg-Ser-(3-NO2)-Tyr-NH2 FRET substrate addition measured for 15 mins by fluorescence analysis
[11] = tested on: Zika virus; assay: Antiviral activity against Zika virus infected in human HuH7 cells assessed as reduction in viral titer at 50 uM measured after 24 hrs by Cell-Titer Glo luminescent assay relative to control; assay type: functional; conditions: Huh-7, 24 h; method in brief: as §1
[12] = molecular target: T1, Genome polyprotein; assay: Inhibition of Dengue virus NS2B-NS3 protease using FRET Abz-Nle-Lys-Arg-Arg-Ser-3-(NO2)Tyr as substrate
[13] = tested on: HeLa; assay: Cytotoxicity against human HeLa cells assessed as cell doubling time by cell titer blue assay; assay type: cell-based
[14] = tested on: Huh-7; assay: Cytotoxicity against human HuH7 cells assessed as induction of mitosis after 24 hrs; assay type: cell-based; conditions: huh-7, 24 h
[15] = tested on: Huh-7; assay: Cytotoxicity against human HuH7 cells assessed as cell doubling time by cell titer blue assay; assay type: cell-based
[16] = tested on: dengue virus type 2; assay: Antiviral activity against wild type Dengue virus serotype 2 infected in human HuH7 cells assessed as reduction in viral titer measured after 24 hrs by Cell-Titer Glo luminescent assay; assay type: functional, organism-based; conditions: Huh-7, 24 h

## COc1ccc(/C=C\c2cc(OC)c(OC)c(OC)c2)cc1N
[1]
  inhibition at 5 µM: 84%
[2]
  selectivity ratio at 72 h: 20 to 2000
[3]
  CC50 at 24 h: > 100 µM
[4]
  inhibition at 25 µM: 66%
[5]
  Drug metabolism: Metabolite_Notdetected
[6]
  CC50 at 72 h: 0.00147 µM
[7]
  Ratio: 20 to 2000
[8]
  CC50 at 72 h: 0.00393 µM

## COc1ccc(/C=C\c2cc(OC)c(OC)c(OC)c2)cc1NC(=O)[C@H](CO)NC(=O)[C@H](CCCNC(=N)N)NC(=O)[C@H](CCCCN)NC(=O)c1ccccc1
[2]
  selectivity ratio at 72 h: 20 to 2000
[3]
  CC50 at 24 h: 77.9 µM
[4]
  inhibition at 25 µM: 61%
[5]
  Drug metabolism: 6.3%
[6]
  CC50 at 72 h: 0.0618 µM
[7]
  Ratio: 20 to 2000
[8]
  CC50 at 72 h: 0.134 µM

## COc1ccc(/C=C\c2cc(OC)c(OC)c(OC)c2)cc1NC(=O)CNC(=O)[C@H](CCCNC(=N)N)NC(=O)[C@H](CCCNC(=N)N)NC(=O)c1ccccc1
[2]
  selectivity ratio at 72 h: 20 to 2000
[3]
  CC50 at 24 h: 88.6 µM
[4]
  inhibition at 25 µM: 84%
[5]
  Drug metabolism: 39%
[6]
  CC50 at 72 h: 0.0072 µM
[7]
  Ratio: 20 to 2000
[8]
  CC50 at 72 h: 0.0266 µM

## COc1ccc(/C=C\c2cc(OC)c(OC)c(OC)c2)cc1NC(=O)CNC(=O)[C@H](CCCNC(=N)N)NC(=O)[C@H](CCCCN)NC(=O)c1ccccc1
[2]
  selectivity ratio at 72 h: 20 to 2000
[3]
  CC50 at 24 h: > 100 µM
[4]
  inhibition at 25 µM: 53%
[5]
  Drug metabolism: 32%
[6]
  CC50 at 72 h: 0.0782 µM
[7]
  Ratio: 20 to 2000
[8]
  CC50 at 72 h: 0.172 µM

## COc1ccc(/C=C\c2cc(OC)c(OC)c(OC)c2)cc1NC(=O)CN
[2]
  selectivity ratio at 72 h: 20 to 2000
[3]
  CC50 at 24 h: 173 µM
[4]
  inhibition at 25 µM: 69%
[5]
  Drug metabolism: Metabolite_Notdetected
[6]
  CC50 at 72 h: 0.0377 µM
[7]
  Ratio: 20 to 2000
[8]
  CC50 at 72 h: 0.0269 µM

## COc1ccc(/C=C\c2cc(OC)c(OC)c(OC)c2)cc1NC(=O)[C@H](CO)NC(=O)[C@H](CCCNC(=N)N)NC(=O)[C@H](CCCNC(=N)N)NC(=O)c1ccccc1
[9]
  Drug metabolism: Metabolite_Detected
[2]
  selectivity ratio at 72 h: 20 to 2000
[3]
  CC50 at 24 h: > 100 µM
[4]
  inhibition at 25 µM: 51%
[5]
  Drug metabolism: 3.4%
[10]
  IC50: 25 µM
[6]
  CC50 at 72 h: 0.0292 µM
[11]
  inhibition at 50 µM: 92%
[7]
  Ratio: 20 to 2000
[8]
  CC50 at 72 h: 0.0231 µM

## COc1ccc(/C=C\c2cc(OC)c(OC)c(OC)c2)cc1NC(=O)CCNC(=O)[C@H](CCCNC(=N)N)NC(=O)[C@H](CCCNC(=N)N)NC(=O)c1ccccc1
[2]
  selectivity ratio at 72 h: 20 to 2000
[3]
  CC50 at 24 h: 190 µM
[4]
  inhibition at 25 µM: 57%
[5]
  Drug metabolism: 6.7%
[6]
  CC50 at 72 h: 0.952 µM
[7]
  Ratio: 20 to 2000
[8]
  CC50 at 72 h: 0.156 µM

## COc1ccc(/C=C\c2cc(OC)c(OC)c(OC)c2)cc1NC(=O)[C@H](C)N
[2]
  selectivity ratio at 72 h: 20 to 2000
[3]
  CC50 at 24 h: 123 µM
[4]
  inhibition at 25 µM: 64%
[5]
  Drug metabolism: Metabolite_Notdetected
[6]
  CC50 at 72 h: 0.00669 µM
[7]
  Ratio: 20 to 2000
[8]
  CC50 at 72 h: 0.00603 µM

## COc1ccc(/C=C\c2cc(OC)c(OC)c(OC)c2)cc1NC(=O)[C@H](C)NC(=O)[C@H](CCCNC(=N)N)NC(=O)[C@H](CCCNC(=N)N)NC(=O)c1ccccc1
[2]
  selectivity ratio at 72 h: 20 to 2000
[3]
  CC50 at 24 h: 111 µM
[4]
  inhibition at 25 µM: 57%
[5]
  Drug metabolism: 36%
[6]
  CC50 at 72 h: 0.0657 µM
[7]
  Ratio: 20 to 2000
[8]
  CC50 at 72 h: 0.191 µM

## COc1ccc(/C=C\c2cc(OC)c(OC)c(OC)c2)cc1NC(=O)[C@H](C)NC(=O)[C@H](CCCNC(=N)N)NC(=O)[C@H](CCCCN)NC(=O)c1ccccc1
[2]
  selectivity ratio at 72 h: 20 to 2000
[3]
  CC50 at 24 h: > 100 µM
[4]
  inhibition at 25 µM: 69%
[5]
  Drug metabolism: 5.2%
[6]
  CC50 at 72 h: 0.0246 µM
[7]
  Ratio: 20 to 2000
[8]
  CC50 at 72 h: 0.0716 µM

## COc1ccc(/C=C\c2cc(OC)c(OC)c(OC)c2)cc1NC(=O)[C@H](CCCNC(=N)N)NC(=O)[C@@H](N)CCCNC(=N)N
[12]
  IC50: 6.3 µM

## COc1ccc(/C=C\c2cc(OC)c(OC)c(OC)c2)cc1NC(=O)CNC(=O)CNC(=O)[C@H](CCCNC(=N)N)NC(=O)[C@H](CCCNC(=N)N)NC(=O)c1ccccc1 (Bz-RRGG-X1)
[9]
  Drug metabolism: Metabolite_Detected
[2]
  selectivity ratio at 72 h: 20 to 2000
[3]
  CC50 at 24 h: 59.7 µM
[4]
  inhibition at 25 µM: 55%
[5]
  Drug metabolism: 42%
[6]
  CC50 at 72 h: 0.0195 µM
[7]
  Ratio: 20 to 2000
[8]
  CC50 at 72 h: 0.024 µM

## CCCCC(NC(=O)c1ccccc1N)C(=O)N[C@@H](CCCCN)C(=O)N[C@@H](CCCNC(=N)N)C(=O)N[C@@H](CCCNC(=N)N)C(=O)N[C@@H](CO)C(=O)N[C@@H](Cc1ccc(O)cc1)C(N)=O (stereo partly drawn) (H-[2Abz][ξNle]KRRSY-NH2)
[5]
  Drug metabolism: 94%

## COc1ccc(/C=C\c2cc(OC)c(OC)c(OC)c2)cc1O [COMBRETASTATIN A4]
[1]
  inhibition at 5 µM: 70%
[13]
  Time: 24 h
[3]
  CC50 at 24 h: 38.3 µM
[14]
  Activity: Toxic
[15]
  Time: 48 h
[5]
  Drug metabolism: Metabolite_Notdetected
[16]
  EC50: 0.87 µM
[6]
  CC50 at 72 h: 0.000428 µM
[8]
  CC50 at 72 h: 0.00105 µM
